Two compounds from ChEMBL document CHEMBL1212904, “Discovery of pyrrole-indoline-2-ones as Aurora kinase inhibitors with a different inhibition profile” (J Med Chem, 2010) can be followed below.

The test system of assay [1] is HeLa. Description: Antiproliferative activity against human HeLa cells after 72 hrs by cell titer 96 assay. It counts as functional, cell-based.
The target in assay [2] is Tyrosine-protein kinase receptor UFO (Homo sapiens) (UniProt P30530). Nature of the assay: Inhibition of AXL at 1 uM by KINOMEscan binding assay.
In assay [3] the target is T1, Aurora kinase A (Homo sapiens, UniProt O14965).
T1 sequence (O14965 whole entry): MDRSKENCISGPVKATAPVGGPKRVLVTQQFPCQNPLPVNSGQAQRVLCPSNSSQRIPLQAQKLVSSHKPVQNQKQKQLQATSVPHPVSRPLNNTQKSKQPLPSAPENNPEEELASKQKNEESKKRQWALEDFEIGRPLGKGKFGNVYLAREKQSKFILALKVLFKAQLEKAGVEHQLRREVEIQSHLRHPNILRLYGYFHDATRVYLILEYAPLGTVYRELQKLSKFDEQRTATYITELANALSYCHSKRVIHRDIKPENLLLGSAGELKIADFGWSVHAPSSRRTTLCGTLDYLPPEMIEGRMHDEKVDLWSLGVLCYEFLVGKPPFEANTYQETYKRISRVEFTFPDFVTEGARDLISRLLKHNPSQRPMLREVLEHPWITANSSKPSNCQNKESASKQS
Nature of the assay: Inhibition of recombinant aurora A.

For assay [4], the target named is Platelet-derived growth factor receptor beta (Homo sapiens, UniProt P09619). Nature of the assay: Inhibition of PDGFRbeta at 1 uM by radiometric method.
Assay [5] concerns the target ALK tyrosine kinase receptor (Homo sapiens) (UniProt Q9UM73). Description: Inhibition of ALK at 1 uM by radiometric method.
Assay [6] concerns the target Glycogen synthase kinase-3 beta (Homo sapiens) (UniProt P49841). Nature of the assay: Inhibition of GSK3B at 1 uM by radiometric method.
Assay [7] addresses T2, Aurora kinase A (Homo sapiens) (UniProt O14965).
T2 sequence (whole entry): T1 sequence (O14965 whole entry)
Nature of the assay: Inhibition of aurora A in human HCT116 cells assessed as reduction of phosphorylated histone H3 at ser10 level measured at 10 uM after 3 hrs by Western blot analysis. It counts as cell-based. The following applies: HCT-116. The method in brief:
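HCT-116 cells were synchronized at G2/M with 200 ng/mL nocodazole for 17 h, then given inhibitor for a further 3.0 h. Cells were PBS-washed, boiled in 2× SDS sample buffer, and run on SDS-PAGE with immunoblotting. Rabbit antibodies detected pT288 Aurora A, total Aurora A, pS10 histone H3 and total H3; β-actin served as loading control.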
For orientation: Immunoblotting shows a protein as a band on a membrane.

The target of assay [8] is Mitogen-activated protein kinase kinase kinase kinase 5 (Homo sapiens) (UniProt Q9Y4K4). Nature of the assay: Inhibition of MAP4K5 at 1 uM by KINOMEscan binding assay.
For assay [9], the system named is HCT-116. Nature of the assay: Antiproliferative activity against human HCT116 cells after 72 hrs by cell titer 96 assay. It counts as functional, cell-based. The following applies: HCT-116, 72 h.
Assay [10] concerns the target RAF proto-oncogene serine/threonine-protein kinase (Homo sapiens) (UniProt P04049). Nature of the assay: Inhibition of c-Raf at 1 uM by radiometric method.
For assay [11], the target named is Serine/threonine-protein kinase 10 (Homo sapiens) (UniProt O94804). Nature of the assay: Inhibition of LOK at 1 uM by KINOMEscan binding assay.
In assay [12] the target is Receptor-type tyrosine-protein kinase FLT3 (Homo sapiens, UniProt P36888). Nature of the assay: Inhibition of FLT3 by radiometric method.
The test system of assay [13] is HCT-116. Nature of the assay: Cell cycle arrest in human HCT116 cells assessed as increase of multinucleated octoploid 8 N DNA at 4 uM after 24 hrs by flow cytometry. It counts as functional, cell-based. The gist of the method: (§1)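 HCT-116 cells exposed to 4 μM for 24 h, then trypsinized, PBS-washed, fixed in ice-cold 70% ethanol at -20 °C overnight. Cells were washed twice in PBS and stained 30 min in PBS with 2 μg/mL RNase A and 5 μg/mL propidium iodide. DNA content was read by flow cytometry to score 4 N and ≥8 N populations.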

Assay [14] concerns the target Vascular endothelial growth factor receptor 2 (Homo sapiens, UniProt P35968). Nature of the assay: Inhibition of VEGFR2 by radiometric method.
Assay [15] concerns the target High affinity nerve growth factor receptor (Homo sapiens) (UniProt P04629). Description: Inhibition of TRK at 1 uM by KINOMEscan binding assay.
Assay [16] addresses Ephrin type-A receptor 1 (Homo sapiens) (UniProt P21709). Nature of the assay: Inhibition of EPHA1 at 1 uM by radiometric method.
Assay [17] deals with Aurora kinase B (Homo sapiens, UniProt Q96GD4). Description: Inhibition of recombinant aurora B.
Assay [18] has as its target 3-phosphoinositide-dependent protein kinase 1 (Homo sapiens) (UniProt O15530). Description: Inhibition of PDK1 at 1 uM by radiometric method.
In assay [19] the test system is HCT-116. Description: Cell cycle arrest in human HCT116 cells assessed as increase of tetraploid 4N DNA at 4 uM after 24 hrs by flow cytometry. It counts as functional, cell-based. The method in brief: as §1
On the technique in general: Flow cytometry measures light scatter and fluorescence of single cells or particles in a stream.

Assay [20] has as its target RAC-alpha serine/threonine-protein kinase (Homo sapiens) (UniProt P31749). Description: Inhibition of AKT1 at 1 uM by radiometric method.
Assay [21] has as its target Serine/threonine-protein kinase mTOR (Homo sapiens) (UniProt P42345). Nature of the assay: Inhibition of mTOR at 1 uM by radiometric method.
Assay [22] concerns the target Phosphatidylinositol 5-phosphate 4-kinase type-2 gamma (Homo sapiens) (UniProt Q8TBX8). Description: Inhibition of PIP5K2C at 1 uM by KINOMEscan binding assay.
In assay [23] the target is Mast/stem cell growth factor receptor Kit (Homo sapiens, UniProt P10721). Nature of the assay: Inhibition of c-Kit at 1 uM by radiometric method.
Assay [24] deals with HCT-116. Description: Antiproliferative activity against human HCT116 cells after 72 hrs by [3H]thymidine incorporation assay. It counts as functional, cell-based. (Incorporation of labelled thymidine or its analogues reports DNA synthesis.)
Assay [25] concerns the target Tyrosine-protein kinase ABL1 (Homo sapiens) (UniProt P00519). Description: Inhibition of ABL1 at 1 uM by radiometric method.

The source made the active and inactive calls. The calls are words filed in the database; no cut-off is given here. Where only a bound is given, the exact number is not on record here.

Usually IC50 stands for the concentration at which inhibition is half-maximal. What is called inhibition is the relative decrease from the control value, in per cent.

Chain of 3-phosphoinositide-dependent protein kinase 1 (Homo sapiens) (O15530 whole entry, looked up): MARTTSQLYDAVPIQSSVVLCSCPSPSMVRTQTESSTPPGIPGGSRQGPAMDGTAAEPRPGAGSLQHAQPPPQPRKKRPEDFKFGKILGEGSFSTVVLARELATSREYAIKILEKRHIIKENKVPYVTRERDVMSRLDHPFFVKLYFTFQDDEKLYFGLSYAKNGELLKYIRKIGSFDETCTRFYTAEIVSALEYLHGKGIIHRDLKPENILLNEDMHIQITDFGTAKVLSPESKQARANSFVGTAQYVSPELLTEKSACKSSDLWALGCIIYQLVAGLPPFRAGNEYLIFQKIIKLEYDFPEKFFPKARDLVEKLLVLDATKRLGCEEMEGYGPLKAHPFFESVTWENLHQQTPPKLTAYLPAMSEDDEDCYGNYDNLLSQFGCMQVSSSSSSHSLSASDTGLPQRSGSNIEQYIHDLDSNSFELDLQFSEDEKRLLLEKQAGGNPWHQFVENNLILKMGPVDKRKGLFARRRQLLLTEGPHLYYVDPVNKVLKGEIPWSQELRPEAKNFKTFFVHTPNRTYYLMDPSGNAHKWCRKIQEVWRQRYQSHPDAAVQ
Chain of RAF proto-oncogene serine/threonine-protein kinase (Homo sapiens) (P04049 whole entry): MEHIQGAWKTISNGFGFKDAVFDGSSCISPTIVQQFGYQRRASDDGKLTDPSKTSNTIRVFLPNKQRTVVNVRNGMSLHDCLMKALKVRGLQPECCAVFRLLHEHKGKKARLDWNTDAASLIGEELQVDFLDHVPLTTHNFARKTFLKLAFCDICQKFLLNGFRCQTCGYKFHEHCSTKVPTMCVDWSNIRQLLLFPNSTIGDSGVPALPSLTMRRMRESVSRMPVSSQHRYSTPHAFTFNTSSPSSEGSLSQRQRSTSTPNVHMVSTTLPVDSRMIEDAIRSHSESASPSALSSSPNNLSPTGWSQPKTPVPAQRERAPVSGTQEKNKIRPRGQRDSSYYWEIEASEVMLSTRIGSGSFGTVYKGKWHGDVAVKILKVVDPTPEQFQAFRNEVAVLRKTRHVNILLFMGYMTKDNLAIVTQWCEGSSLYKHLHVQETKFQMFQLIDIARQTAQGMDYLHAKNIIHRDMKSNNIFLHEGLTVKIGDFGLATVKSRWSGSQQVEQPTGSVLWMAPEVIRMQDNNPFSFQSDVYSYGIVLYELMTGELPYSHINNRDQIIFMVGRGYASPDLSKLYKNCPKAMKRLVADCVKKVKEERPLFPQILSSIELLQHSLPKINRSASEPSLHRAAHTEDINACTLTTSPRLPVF
Chain of Serine/threonine-protein kinase 10 (Homo sapiens) (O94804 whole entry, looked up): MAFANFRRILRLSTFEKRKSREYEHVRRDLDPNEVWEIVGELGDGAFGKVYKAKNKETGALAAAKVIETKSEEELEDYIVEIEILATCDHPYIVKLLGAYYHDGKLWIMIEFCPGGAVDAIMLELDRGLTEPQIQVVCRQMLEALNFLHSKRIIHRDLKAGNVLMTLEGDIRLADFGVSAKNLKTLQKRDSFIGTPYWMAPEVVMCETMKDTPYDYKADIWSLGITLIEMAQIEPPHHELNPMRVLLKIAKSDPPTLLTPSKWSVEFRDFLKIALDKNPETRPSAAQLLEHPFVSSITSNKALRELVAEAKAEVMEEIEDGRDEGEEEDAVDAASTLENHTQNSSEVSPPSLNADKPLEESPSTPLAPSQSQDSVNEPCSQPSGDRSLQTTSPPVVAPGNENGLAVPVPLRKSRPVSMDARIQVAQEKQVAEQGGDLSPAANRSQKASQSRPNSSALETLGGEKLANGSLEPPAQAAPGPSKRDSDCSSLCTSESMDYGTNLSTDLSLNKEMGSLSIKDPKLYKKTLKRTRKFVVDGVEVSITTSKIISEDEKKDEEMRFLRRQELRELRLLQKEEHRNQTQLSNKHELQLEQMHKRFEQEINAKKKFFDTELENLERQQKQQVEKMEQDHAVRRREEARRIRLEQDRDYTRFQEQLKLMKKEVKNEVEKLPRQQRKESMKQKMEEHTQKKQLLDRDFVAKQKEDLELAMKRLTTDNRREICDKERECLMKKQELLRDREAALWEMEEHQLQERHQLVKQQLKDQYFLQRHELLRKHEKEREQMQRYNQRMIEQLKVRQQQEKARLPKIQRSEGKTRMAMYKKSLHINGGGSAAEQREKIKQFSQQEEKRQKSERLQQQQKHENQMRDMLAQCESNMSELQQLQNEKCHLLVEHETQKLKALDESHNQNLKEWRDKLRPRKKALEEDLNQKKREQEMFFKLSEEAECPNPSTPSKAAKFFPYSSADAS
Chain of Mast/stem cell growth factor receptor Kit (P10721 whole entry): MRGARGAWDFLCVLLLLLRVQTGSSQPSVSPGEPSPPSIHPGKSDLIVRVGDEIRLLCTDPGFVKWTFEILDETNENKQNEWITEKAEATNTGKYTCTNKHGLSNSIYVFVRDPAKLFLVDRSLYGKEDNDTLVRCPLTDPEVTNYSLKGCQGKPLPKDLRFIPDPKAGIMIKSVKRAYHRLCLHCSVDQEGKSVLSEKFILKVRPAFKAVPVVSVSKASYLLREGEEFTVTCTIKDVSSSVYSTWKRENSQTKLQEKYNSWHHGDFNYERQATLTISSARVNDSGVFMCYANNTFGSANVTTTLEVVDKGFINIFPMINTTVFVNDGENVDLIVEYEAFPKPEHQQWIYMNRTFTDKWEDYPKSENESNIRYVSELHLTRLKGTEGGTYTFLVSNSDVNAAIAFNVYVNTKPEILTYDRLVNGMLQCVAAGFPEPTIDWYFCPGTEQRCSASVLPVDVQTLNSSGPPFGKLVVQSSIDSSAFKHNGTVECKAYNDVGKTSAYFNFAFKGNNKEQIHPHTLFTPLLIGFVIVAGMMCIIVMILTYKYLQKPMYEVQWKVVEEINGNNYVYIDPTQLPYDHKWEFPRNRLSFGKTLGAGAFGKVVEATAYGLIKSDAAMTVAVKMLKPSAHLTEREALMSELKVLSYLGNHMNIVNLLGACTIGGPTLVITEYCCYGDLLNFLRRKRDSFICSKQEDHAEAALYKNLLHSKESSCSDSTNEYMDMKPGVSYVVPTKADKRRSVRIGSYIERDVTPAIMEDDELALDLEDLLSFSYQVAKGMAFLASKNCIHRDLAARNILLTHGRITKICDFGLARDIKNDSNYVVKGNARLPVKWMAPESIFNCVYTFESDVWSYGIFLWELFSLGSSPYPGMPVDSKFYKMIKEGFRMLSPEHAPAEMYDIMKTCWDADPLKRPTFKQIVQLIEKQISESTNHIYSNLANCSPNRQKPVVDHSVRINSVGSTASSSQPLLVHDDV
Chain of Ephrin type-A receptor 1 (Homo sapiens) (P21709 whole entry): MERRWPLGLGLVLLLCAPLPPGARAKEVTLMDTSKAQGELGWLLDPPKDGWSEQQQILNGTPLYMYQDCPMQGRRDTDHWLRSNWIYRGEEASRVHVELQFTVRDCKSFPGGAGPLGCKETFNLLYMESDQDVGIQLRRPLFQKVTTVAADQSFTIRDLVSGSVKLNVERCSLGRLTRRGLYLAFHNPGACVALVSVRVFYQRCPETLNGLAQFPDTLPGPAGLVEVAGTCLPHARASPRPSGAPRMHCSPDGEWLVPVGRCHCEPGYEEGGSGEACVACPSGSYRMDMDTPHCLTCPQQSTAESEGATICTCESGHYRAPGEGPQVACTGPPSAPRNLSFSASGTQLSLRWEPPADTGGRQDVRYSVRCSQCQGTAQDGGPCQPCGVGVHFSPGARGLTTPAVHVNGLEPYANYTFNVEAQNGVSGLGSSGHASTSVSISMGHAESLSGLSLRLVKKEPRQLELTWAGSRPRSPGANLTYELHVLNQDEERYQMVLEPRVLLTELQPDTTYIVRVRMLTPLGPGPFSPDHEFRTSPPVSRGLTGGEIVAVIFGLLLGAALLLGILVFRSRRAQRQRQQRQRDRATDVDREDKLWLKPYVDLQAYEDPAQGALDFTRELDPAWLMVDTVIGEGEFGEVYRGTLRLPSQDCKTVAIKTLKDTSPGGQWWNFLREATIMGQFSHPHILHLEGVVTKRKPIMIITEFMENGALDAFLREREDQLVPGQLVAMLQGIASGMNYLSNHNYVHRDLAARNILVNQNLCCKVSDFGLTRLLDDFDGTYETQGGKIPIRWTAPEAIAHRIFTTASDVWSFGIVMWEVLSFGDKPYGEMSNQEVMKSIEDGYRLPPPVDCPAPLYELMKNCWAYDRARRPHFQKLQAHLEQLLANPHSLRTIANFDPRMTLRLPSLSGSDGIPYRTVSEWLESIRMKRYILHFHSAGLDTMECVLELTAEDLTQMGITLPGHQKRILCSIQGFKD
Chain of High affinity nerve growth factor receptor (Homo sapiens) (P04629 33-796 limits assumed): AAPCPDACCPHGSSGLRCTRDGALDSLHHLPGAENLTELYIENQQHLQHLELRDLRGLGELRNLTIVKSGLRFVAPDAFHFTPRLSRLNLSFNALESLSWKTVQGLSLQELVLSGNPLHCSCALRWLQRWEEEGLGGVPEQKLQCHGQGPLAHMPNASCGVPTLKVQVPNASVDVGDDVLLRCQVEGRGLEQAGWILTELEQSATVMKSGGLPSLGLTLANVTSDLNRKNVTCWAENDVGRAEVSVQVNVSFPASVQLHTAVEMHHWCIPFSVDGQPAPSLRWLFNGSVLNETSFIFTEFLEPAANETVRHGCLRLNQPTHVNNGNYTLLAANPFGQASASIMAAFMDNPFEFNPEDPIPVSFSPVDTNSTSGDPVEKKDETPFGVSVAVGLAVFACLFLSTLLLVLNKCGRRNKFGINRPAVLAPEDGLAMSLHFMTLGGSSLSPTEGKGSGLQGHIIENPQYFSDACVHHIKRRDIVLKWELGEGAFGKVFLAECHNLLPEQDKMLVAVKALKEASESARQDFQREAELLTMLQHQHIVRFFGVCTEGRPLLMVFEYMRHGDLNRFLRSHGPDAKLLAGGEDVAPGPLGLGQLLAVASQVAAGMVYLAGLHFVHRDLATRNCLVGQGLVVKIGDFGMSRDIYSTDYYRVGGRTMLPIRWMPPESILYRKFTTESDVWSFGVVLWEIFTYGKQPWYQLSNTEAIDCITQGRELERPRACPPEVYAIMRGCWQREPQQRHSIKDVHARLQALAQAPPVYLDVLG

Consider `CN(C)CCCc1c(/C=C2\C(=O)Nc3ccc(NS(=O)(=O)c4ccccc4)cc32)[nH]c2c1C(=O)CCC2`, for which the IC50 is 7800 nM in assay [1]; 2190 nM in [3]; 3690 nM in [9]; under 1000 nM in [12]; under 1000 nM in assay [14]; 235 nM in assay [17]. Moreover, the residual activity in assay [2], in [8], in assay [11], in [15] and in assay [22] was under 10% in each case. Besides, the inhibition is 70% in [4]; 85% in assay [5]; 24% in assay [6]; -7% in assay [10]; 24% in assay [16]; 11% in assay [18]. In addition, the inhibition stood at 9% in assay [20], 25% in assay [21] and 65% in assay [23]. For the same compound, the inhibition result in assay [7] is “Active”. For the same compound, the result in [13] and in [19] was Active.

In the case of `CCOC(=O)CCc1c(/C=C2\C(=O)Nc3ccc(NS(=O)(=O)c4ccccc4)cc32)[nH]c2c1C(=O)CCC2`, the residual activity in assay [2], in assay [8], in assay [11], in assay [15] and in [22] was under 10% each time. The inhibition is 47% in assay [4]; 80% in assay [5]; 47% in assay [6]; -8% in assay [10]; 29% in assay [16]; 31% in assay [25]. Besides, the inhibition came to 24% in assay [18], 11% in assay [20], 9% in assay [21] and 41% in [23]. For the same compound, the IC50 in assay [24] worked out at 1020 nM; in [9], 3740 nM. For the same compound, in assay [7], the inhibition entry was “Active”.
